Laboratory results as given in ChEMBL document CHEMBL1149837, “Isothiocyanate sesquiterpenes from a sponge of the genus axinyssa” (2008).
Activity calls are given as the source filed them. No cut-off for these calls is given here.

Columns and labels:
MDA-MB-231 [1] = assay: Cytotoxicity against human MDA-MB-231 cells at 10ug/ml by SRB assay; format: functional, cell-based
Procedure, shortened: (§1)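 SRB colorimetric assay of cell growth and viability, adapted from a published method, in human tumour lines MDA-MB-231 (breast adenocarcinoma), A-549 (lung adenocarcinoma) and HT-29 (colon adenocarcinoma). The highest concentration tested was 10 µg/mL. Read-outs were GI50 and TGI, both in µM.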

A549 [2] = assay: Cytotoxicity against human A549 cells at 10ug/ml by SRB assay; format: functional, cell-based; procedure, shortened: as §1
HT-29 [3] = assay: Cytotoxicity against human HT29 cells at 10ug/ml by SRB assay; format: functional, cell-based; procedure, shortened: as §1
A549 [4] = assay: Cytotoxicity against human A549 cells by SRB assay; format: functional; procedure, shortened: as §1
HT-29 [5] = assay: Cytotoxicity against human HT29 cells by SRB assay; format: functional; procedure, shortened: as §1
MDA-MB-231 [6] = assay: Cytotoxicity against human MDA-MB-231 cells by SRB assay; format: functional; procedure, shortened: as §1

| Compound | Activity (MDA-MB-231 [1]) | Activity (A549 [2]) | Activity (HT-29 [3]) | GI50 (A549 [4]) [µM] | GI50 (HT-29 [5]) [µM] | GI50 (MDA-MB-231 [6]) [µM] | TGI (MDA-MB-231 [6]) [µM] | TGI (A549 [4]) [µM] | TGI (HT-29 [5]) [µM] |
| --- | --- | --- | --- | --- | --- | --- | --- | --- | --- |
| CC(C)[C@@H]1CC[C@](C)(N=C=S)[C@]2(O)CC[C@@](C)(O)C=C12 | inactive | inactive | inactive |  |  |  |  |  |  |
| CC(C)[C@@]1(OO)CC[C@](C)(N=C=S)[C@@H]2CC[C@@](C)(O)C=C21 | inactive | inactive | inactive |  |  |  |  |  |  |
| CC1=C[C@@H]2[C@@H](C(C)C)CC[C@@](C)(N=C=S)[C@@H]2CC1=O [AXINISOTHIOCYANATE L] |  |  |  | 31.4 | 31.4 |  |  |  |  |
| CC(C)[C@@H]1CC[C@](C)(N=C=S)[C@@H]2CC[C@@](C)(O)C=C12 [AXINISOTHIOCYANATE J] |  |  |  | 11.8 | 11.8 | 10.4 | 14.3 | 19 | 14 |
